Converted amounts (≈) assume the structure as drawn. The source made the active and inactive calls. The calls are words filed in the database; no cut-off is given here.
Experiments:
DNA gyrase subunit B = DNA gyrase subunit B (Escherichia coli, UniProt P0AES6); assay: Inhibition of Escherichia coli DNA gyrase-B using relaxed pUC19 DNA as substrate after 1 hr by bromophenol blue dye based agarose gel electrophoresis method
Method in brief: (§1)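 E. coli DNA gyrase, 1 unit, with 0.3 µg relaxed pUC19 plasmid in 1X gyrase assay buffer. Compound added as 0.2 µL from 100 µM stock; ciprofloxacin positive control, DMSO solvent control. Incubated 37 °C for 1 h, stopped with 50% glycerol/0.25% bromophenol blue. Run on 1% agarose in 0.5X TBE pH 8.3, 16 h at 30 mA, ethidium bromide stained, UV visualised for supercoiling.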

[1] = system: Mycobacterium tuberculosis; assay: Ratio of MBC to MIC for MDR Mycobacterium tuberculosis isolate 591; type: functional
[2] = Selectivity index, ratio of IC50 for cytotoxicity against human THP1 cells to MIC for Mycobacterium tuberculosis H37Rv; type: toxicity, cell-based; conditions: THP-1 cells, read-out: Selectivity Index
Method in brief: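 THP-1 cells, 10^4/well, adhered with PMA 20 ng/mL, in RPMI with 10 % FCS and 2 mM L-glutamine; exposed to 4.68–150 µg/mL for 24 and 48 h at 37 °C, 5 % CO2; MTT 4 h, formazan in DMSO, A540. Index = THP-1 IC50 divided by H37Rv MABA MIC.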

[3] = system: Mycobacterium tuberculosis; assay: Antimycobacterial activity against MDR Mycobacterium tuberculosis isolate 591 after 15 days by MABA; type: functional; conditions: isolate 591, 360 h
Method in brief: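 MABA in 7H9 medium on MDR clinical isolate 591: filtered single-cell suspension, 1 × 10^6 cells per well with drug dilutions, aerobic 37 °C; 0.02 % resazurin added on day 15, overnight 37 °C. MIC = lowest concentration preventing blue-to-pink change. Triplicate; medium+inoculum and medium-only controls.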

[4] = Cytotoxicity against human THP1 cells assessed as cell viability at 75 ug/ml after 24 hrs by MTT assay relative to control; type: cell-based; conditions: THP-1 cells, read-out: Activity
Method in brief: (§2)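 THP-1 cells (human monocytic line) seeded at 10^4 per well and adhered with phorbol myristate acetate (20 ng/mL). Then given fresh RPMI with 10% foetal calf serum and 2 mM L-glutamine, plus compound by serial double dilution (4.68–150 µg/mL), with DMSO and no-DMSO controls. Incubated 24 or 48 h at 37 °C, 5% CO2. MTT added for 4 h, formazan dissolved in DMSO, A540 read, percentage survival calculated.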

[5] = system: Mycobacterium tuberculosis; assay: Antimycobacterial activity against Mycobacterium tuberculosis H37Rv after 10 days by MABA; type: functional; conditions: 240 h
Method in brief: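 MABA in 7H9 medium: log-phase culture passed through 8 µm filter, density set by OD600 and McFarland standards, 1 × 10^6 cells per well with drug dilutions; aerobic incubation 37 °C 10 days, then 0.02 % resazurin, overnight 37 °C. MIC = lowest concentration preventing blue-to-pink change. Triplicate; medium+inoculum and medium-only controls.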

[6] = system: Mycobacterium tuberculosis; assay: Bactericidal activity against MDR Mycobacterium tuberculosis isolate 591 after 4 weeks by MABA; type: functional; conditions: isolate 591, 672 h
[7] = Cytotoxicity against human THP1 cells assessed as cell viability at 150 ug/ml after 48 hrs by MTT assay relative to control; type: cell-based; conditions: THP-1 cells, read-out: Activity; method in brief: as §2
THP-1 = assay: Cytotoxicity against human THP1 cells assessed as growth inhibition after 24 to 48 hrs by MTT assay; type: cell-based; method in brief: as §2
[8] = Cytotoxicity against human THP1 cells assessed as cell viability at 37.48 ug/ml after 48 hrs by MTT assay relative to control; type: cell-based; conditions: THP-1 cells, read-out: Activity; method in brief: as §2
[9] = Cytotoxicity against human THP1 cells assessed as cell viability at 18.72 ug/ml after 24 hrs by MTT assay relative to control; type: cell-based; conditions: THP-1 cells, read-out: Activity; method in brief: as §2
[10] = Cytotoxicity against human THP1 cells assessed as cell viability at 9.36 ug/ml after 48 hrs by MTT assay relative to control; type: cell-based; conditions: THP-1 cells, read-out: Activity; method in brief: as §2
[11] = biological target: DNA gyrase subunit B (Escherichia coli) (UniProt P0AES6); assay: Inhibition of Escherichia coli DNA gyrase-B at 0.66 to 100 uM using relaxed pUC19 DNA as substrate after 1 hr by bromophenol blue dye based agarose gel electrophoresis method; method in brief: as §1
[12] = Cytotoxicity against human THP1 cells assessed as cell viability at 18.72 ug/ml after 48 hrs by MTT assay relative to control; type: cell-based; conditions: THP-1 cells, read-out: Activity; method in brief: as §2
[13] = Cytotoxicity against human THP1 cells assessed as cell viability at 150 ug/ml after 24 hrs by MTT assay relative to control; type: cell-based; conditions: THP-1 cells, read-out: Activity; method in brief: as §2
[14] = Cytotoxicity against human THP1 cells assessed as cell viability at 4.68 ug/ml after 48 hrs by MTT assay relative to control; type: cell-based; conditions: THP-1 cells, read-out: Activity; method in brief: as §2
[15] = system: Mycobacterium tuberculosis; assay: Ratio of MBC to MIC for Mycobacterium tuberculosis H37Rv; type: functional
[16] = system: Mycobacterium tuberculosis; assay: Antimycobacterial activity against Mycobacterium tuberculosis H37Rv assessed as cells with vacuole formation at 4.15 uM after 30 mins by TEM analysis; type: functional, organism-based
[17] = Cytotoxicity against human THP1 cells assessed as cell viability at 75 ug/ml after 48 hrs by MTT assay relative to control; type: cell-based; conditions: THP-1 cells, read-out: Activity; method in brief: as §2
[18] = system: Mycobacterium tuberculosis; assay: Bactericidal activity against Mycobacterium tuberculosis H37Rv after 4 weeks by MABA; type: functional; conditions: 672 h
[19] = biological target: T1, Enoyl-[acyl-carrier-protein] reductase [NADH] (Mycobacterium tuberculosis) (UniProt P9WGR1); assay: Inhibition of Mycobacterium tuberculosis H37Rv InhA expressed in Escherichia coli at 5 to 100 uM preincubated for 30 mins followed by crotonoyl-CoA substrate and NADH addition measured over 15 mins by spectrophotometric method
T1 sequence (whole entry): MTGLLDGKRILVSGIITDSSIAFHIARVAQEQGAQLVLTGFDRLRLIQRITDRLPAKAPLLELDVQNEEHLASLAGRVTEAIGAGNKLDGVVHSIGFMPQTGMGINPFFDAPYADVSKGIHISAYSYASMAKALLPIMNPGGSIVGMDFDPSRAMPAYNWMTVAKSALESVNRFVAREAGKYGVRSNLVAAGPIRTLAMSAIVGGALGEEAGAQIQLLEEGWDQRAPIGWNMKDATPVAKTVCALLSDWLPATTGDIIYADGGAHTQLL
Method in brief: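 Purified recombinant InhA (Rv1484, cloned in E. coli), 2 µg, preincubated 30 min with compound at 5 µM final (DMSO ≤1 % v/v) in 100 mM sodium phosphate pH 7.5; started with 100 µM NADH and 100 µM crotonoyl-CoA; A340 followed 15 min at room temperature. Triplicate.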

[20] = Cytotoxicity against human THP1 cells assessed as cell viability at 37.48 ug/ml after 24 hrs by MTT assay relative to control; type: cell-based; conditions: THP-1 cells, read-out: Activity; method in brief: as §2
[21] = Cytotoxicity against human THP1 cells assessed as cell viability at 9.36 ug/ml after 24 hrs by MTT assay relative to control; type: cell-based; conditions: THP-1 cells, read-out: Activity; method in brief: as §2
[22] = system: Mycobacterium tuberculosis; assay: Antimycobacterial activity against Mycobacterium tuberculosis H37Rv assessed as induction of cell wall disintegration at 4.15 uM after 30 mins by TEM analysis; type: functional, organism-based
[23] = Cytotoxicity against human THP1 cells assessed as cell viability at 4.68 ug/ml after 24 hrs by MTT assay relative to control; type: cell-based; conditions: THP-1 cells, read-out: Activity; method in brief: as §2
[24] = system: Mycobacterium tuberculosis; assay: Potency index, ratio of isoniazid MIC to compound MIC for antimycobacterial activity against MDR Mycobacterium tuberculosis isolate 591; type: functional
[25] = system: Mycobacterium tuberculosis; assay: Potency index, ratio of ethambutol MIC to compound MIC for antimycobacterial activity against MDR Mycobacterium tuberculosis isolate 591; type: functional
[26] = system: Mycobacterium tuberculosis; assay: Potency index, ratio of rifampicin MIC to compound MIC for antimycobacterial activity against MDR Mycobacterium tuberculosis isolate 591; type: functional
[27] = system: Mycobacterium tuberculosis; assay: Potency index, ratio of streptomycin MIC to compound MIC for antimycobacterial activity against MDR Mycobacterium tuberculosis isolate 591; type: functional
[28] = system: Mycobacterium tuberculosis; assay: Antimycobacterial activity against Mycobacterium tuberculosis H37Rv assessed as induction of cell wall disintegration at 0.05 uM after 30 mins by TEM analysis; type: functional, organism-based

Cc1cc(=O)oc2cc(-c3cn([C@@H]4O[C@H](CO)[C@@H](O)[C@H]4O)nn3)ccc12
IC50 (DNA gyrase subunit B): 3.2 µM | Ratio [1]: 1 | selectivity ratio [2]: 25 | MIC [3]: 22.2 µM (≈ 7.98 µg/mL) | viability at 24 h, 75 ug/ml [4]: 96% | MIC [5]: 16.6 µM (≈ 5.97 µg/mL) | MBC [6]: 22.2 µM (≈ 7.98 µg/mL) | viability at 48 h, 150 ug/ml [7]: 60% | IC50 (THP-1): > 417 µM | viability at 48 h, 37.48 ug/ml [8]: 77% | viability at 24 h, 18.72 ug/ml [9]: 99% | viability at 48 h, 9.36 ug/ml [10]: 90% | inhibition [11]: Active | viability at 48 h, 18.72 ug/ml [12]: 87% | viability at 24 h, 150 ug/ml [13]: 84% | viability at 48 h, 4.68 ug/ml [14]: 96% | Ratio [15]: 1 | Activity [16]: Active | viability at 48 h, 75 ug/ml [17]: 64% | MBC [18]: 16.7 µM (≈ 6 µg/mL) | inhibition [19]: Active | viability at 24 h, 37.48 ug/ml [20]: 99% | viability at 24 h, 9.36 ug/ml [21]: 100% | Activity [22]: Active | viability at 24 h, 4.68 ug/ml [23]: 100%

O=c1cc(-c2ccccc2)c2ccc(OCc3cn([C@@H]4O[C@H](CO)[C@@H](O)[C@H]4O)nn3)cc2o1
Ratio [24]: 7 - 420 | selectivity ratio [2]: 75.4 | MIC [3]: 8.9 µM (≈ 4.02 µg/mL) | Ratio [25]: 7 - 420 | Ratio [26]: 7 - 420 | viability at 24 h, 75 ug/ml [4]: 88% | MIC [5]: 4.4 µM (≈ 1.99 µg/mL) | viability at 48 h, 150 ug/ml [7]: 62% | IC50 (THP-1): > 332 µM | viability at 48 h, 37.48 ug/ml [8]: 78% | viability at 24 h, 18.72 ug/ml [9]: 100% | viability at 48 h, 9.36 ug/ml [10]: 93% | viability at 48 h, 18.72 ug/ml [12]: 84% | viability at 24 h, 150 ug/ml [13]: 79% | viability at 48 h, 4.68 ug/ml [14]: 95% | Ratio [15]: 4 | viability at 48 h, 75 ug/ml [17]: 70% | MBC [18]: 17.7 µM (≈ 7.99 µg/mL) | viability at 24 h, 37.48 ug/ml [20]: 94% | viability at 24 h, 9.36 ug/ml [21]: 100% | Ratio [27]: 7 - 420 | viability at 24 h, 4.68 ug/ml [23]: 100%

O=C(OC[C@H]1O[C@@H](n2cc(COc3ccc4c(-c5ccccc5)cc(=O)oc4c3)nn2)[C@H](OC(=O)c2ccccc2)[C@@H]1OC(=O)c1ccccc1)c1ccccc1
Ratio [24]: 7 - 420 | selectivity ratio [2]: 37.6 | MIC [3]: 5.2 µM (≈ 3.97 µg/mL) | Ratio [25]: 7 - 420 | Ratio [26]: 7 - 420 | viability at 24 h, 75 ug/ml [4]: 81% | MIC [5]: 5.2 µM (≈ 3.97 µg/mL) | viability at 48 h, 150 ug/ml [7]: 64% | IC50 (THP-1): > 196 µM | viability at 48 h, 37.48 ug/ml [8]: 74% | viability at 24 h, 18.72 ug/ml [9]: 97% | viability at 48 h, 9.36 ug/ml [10]: 93% | viability at 48 h, 18.72 ug/ml [12]: 84% | viability at 24 h, 150 ug/ml [13]: 66% | viability at 48 h, 4.68 ug/ml [14]: 95% | Ratio [15]: 2 | viability at 48 h, 75 ug/ml [17]: 70% | MBC [18]: 10.5 µM (≈ 8.02 µg/mL) | viability at 24 h, 37.48 ug/ml [20]: 81% | viability at 24 h, 9.36 ug/ml [21]: 100% | Ratio [27]: 7 - 420 | viability at 24 h, 4.68 ug/ml [23]: 100%

NNC(=O)c1ccncc1 [ISONIAZID]
selectivity ratio [2]: 2740 | MIC [3]: 2190 µM (≈ 300 µg/mL) | viability at 24 h, 75 ug/ml [4]: 50% | MIC [5]: 0.2 µM (≈ 0.0274 µg/mL) | viability at 48 h, 150 ug/ml [7]: 40% | IC50 (THP-1): 547 µM | Activity [28]: Active | viability at 48 h, 37.48 ug/ml [8]: 57% | viability at 24 h, 18.72 ug/ml [9]: 83% | viability at 48 h, 9.36 ug/ml [10]: 74% | viability at 48 h, 18.72 ug/ml [12]: 67% | viability at 24 h, 150 ug/ml [13]: 48% | viability at 48 h, 4.68 ug/ml [14]: 84% | Ratio [15]: 1.6 | viability at 48 h, 75 ug/ml [17]: 41% | MBC [18]: 0.3 µM (≈ 0.0411 µg/mL) | viability at 24 h, 37.48 ug/ml [20]: 68% | viability at 24 h, 9.36 ug/ml [21]: 85% | viability at 24 h, 4.68 ug/ml [23]: 90%

Source: ChEMBL document CHEMBL4196081, “Synthesis and antimycobacterial activity of 1-(β-d-Ribofuranosyl)-4-coumarinyloxymethyl- / -coumarinyl-1,2,3-triazole” (Eur J Med Chem, 2018)
